Experimental data published in ChEMBL document CHEMBL5329154, “Novel 1,2,4-oxadiazole compounds as PPAR-α ligand agonists: a new strategy for the design of antitumour compounds” (RSC Med Chem, 2023).

Legend:
[1] = Cytotoxicity against human RPTEC assessed as reduction in cell viability incubated for 72 hrs under normoxic condition by SRB assay; assay type: toxicity, cell-based; settings: RPTEC cells
Procedure, shortened: (§1)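 Cells in DMEM with 2 mM L-glutamine, 10% FBS, penicillin and streptomycin at 37 °C, 5% CO2. Tumour cells (A498, DU-145) kept at hypoxia (1% O2); non-tumour cells (RPTEC, WPMY-1) at normoxia (20–21% O2). Seeded 2 × 10^4 cells/well, grown 12 h, then dosed 72 h at 0.20–100 μM (ten twofold steps, 0.5% DMSO). Fixed in cold 10% TCA, stained with 0.4% SRB, dye solubilised in 10 mM Tris, OD read at 540 nm. CC50 from non-linear regression.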

A498 = assay: Cytotoxicity against human A498 cells assessed as reduction in cell viability incubated for 72 hrs under hypoxic condition by SRB assay; assay type: functional; procedure, shortened: as §1
[2] = Cytotoxicity against human WPMY-1 cells assessed as reduction in cell viability incubated for 72 hrs under normoxic condition by SRB assay; assay type: toxicity, cell-based; procedure, shortened: as §1
DU-145 = assay: Cytotoxicity against human DU-145 cells assessed as reduction in cell viability incubated for 72 hrs under hypoxic condition by SRB assay; assay type: functional; procedure, shortened: as §1
[3] = target: T1, Peroxisome proliferator-activated receptor alpha (Homo sapiens, UniProt Q07869); assay: Agonist activity at GAL4-tagged PPARalpha in human RPTEC assessed as transcriptional activation incubated for 72 hrs under normoxic condition by luciferase assay; assay type: cell-based
T1 sequence (Q07869 whole entry): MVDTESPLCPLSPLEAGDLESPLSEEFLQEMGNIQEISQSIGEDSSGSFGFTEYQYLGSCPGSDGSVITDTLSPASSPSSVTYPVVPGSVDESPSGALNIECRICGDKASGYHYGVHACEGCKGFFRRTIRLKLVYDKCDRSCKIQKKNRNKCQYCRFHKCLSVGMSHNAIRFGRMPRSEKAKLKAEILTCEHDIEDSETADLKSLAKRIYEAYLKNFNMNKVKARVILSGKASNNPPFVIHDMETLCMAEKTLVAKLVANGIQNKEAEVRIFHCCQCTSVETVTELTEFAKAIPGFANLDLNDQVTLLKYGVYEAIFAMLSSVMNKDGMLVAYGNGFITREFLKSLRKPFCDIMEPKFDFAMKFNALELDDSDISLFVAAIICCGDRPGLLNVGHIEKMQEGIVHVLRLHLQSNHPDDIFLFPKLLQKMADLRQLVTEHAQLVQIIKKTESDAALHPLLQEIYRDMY

[4] = target: T1, Peroxisome proliferator-activated receptor alpha; assay: Agonist activity at GAL4-tagged PPARalpha in human A498 cells assessed as transcriptional activation incubated for 72 hrs under hypoxic condition by luciferase assay; assay type: cell-based
[5] = target: T1, Peroxisome proliferator-activated receptor alpha; assay: Agonist activity at GAL4-tagged PPARalpha in human WPMY-1 cells assessed as transcriptional activation incubated for 72 hrs under normoxic condition by luciferase assay; assay type: cell-based
[6] = target: T1, Peroxisome proliferator-activated receptor alpha; assay: Agonist activity at GAL4-tagged PPARalpha in human DU-145 cells assessed as transcriptional activation incubated for 72 hrs under hypoxic condition by luciferase assay; assay type: cell-based

SMILES	CC50 at 72 h [1]	CC50 (A498)	CC50 at 72 h [2]	CC50 (DU-145)	EC50 [3]	EC50 [4]	EC50 [5]	EC50 [6]
c1cncc(-c2noc(-c3ncon3)n2)c1	67.5 µM	3.76 µM	77.7 µM	3.43 µM	–	–	–	–
C1=CC(c2nc(-c3cccnc3)no2)=CC1	66.7 µM	1.37 µM	78.6 µM	1.63 µM	–	–	–	–
c1cncc(-c2noc(-c3ccsc3)n2)c1	63.3 µM	1.32 µM	71.1 µM	1.57 µM	–	–	–	–
c1cncc(-c2noc(-c3ccoc3)n2)c1	54.8 µM	1.52 µM	62.5 µM	1.83 µM	–	–	–	–
c1cncc(-c2noc(-c3nnon3)n2)c1	61.2 µM	2.64 µM	70.1 µM	2.63 µM	–	–	–	–
c1cncc(-c2noc(-c3nn[nH]n3)n2)c1	95.2 µM	5.28 µM	99.2 µM	7.49 µM	–	–	–	–
c1cncc(-c2noc(-c3nc[nH]n3)n2)c1	93.6 µM	3.91 µM	98.1 µM	5.73 µM	–	–	–	–
Cn1cnc(-c2nc(-c3cccnc3)no2)n1	90.9 µM	4.83 µM	94.9 µM	6.82 µM	–	–	–	–
C1=C(c2nc(-c3cccnc3)no2)CCC1	68.4 µM	1.39 µM	81.3 µM	1.68 µM	–	–	–	–
c1cncc(-c2noc(C3CCCC3)n2)c1	84.4 µM	1.79 µM	96.4 µM	2.81 µM	–	–	–	–
c1cncc(-c2noc(-c3ncsn3)n2)c1	45.5 µM	2.2 µM	53.7 µM	2.79 µM	–	–	–	–
Cn1ccc(-c2nc(-c3cccnc3)no2)c1	87.2 µM	2.01 µM	91.8 µM	3.46 µM	–	–	–	–
Cc1cccc(Nc2cc(Cl)nc(CSC(=O)O)n2)c1C	54.1 µM	2.94 µM	62.9 µM	3.21 µM	–	–	–	–
c1cncc(-c2noc(-c3cc[nH]c3)n2)c1	92 µM	2.52 µM	96.9 µM	3.97 µM	–	–	–	–
Cn1nnc(-c2nc(-c3cccnc3)no2)n1	89 µM	3.42 µM	93.4 µM	5.14 µM	–	–	–	–
C1=CC(c2nc(-c3cccnc3)no2)CC1 (stereo unspecified)	74.8 µM	1.53 µM	88 µM	1.81 µM	0.21 µM	0.47 µM	0.73 µM	1.5 µM
c1cncc(-c2noc(-c3nnsn3)n2)c1	38.7 µM	1.21 µM	46.7 µM	1.45 µM	–	–	–	–
CCCCCc1nc(-c2cccnc2)no1	81.7 µM	1.66 µM	92.7 µM	1.93 µM	–	–	–	–
